Measured values taken from ChEMBL document CHEMBL1122159, “Effects of certain hallucinogenic amphetamine analogues on the release of [3H]serotonin from rat brain synaptosomes” (J Med Chem, 1982).

Legend:
Assay type in all cases: functional
[1] = species: Rattus norvegicus; assay: Ability to induce [3H]5-HT release from prelabeled rat whole brain synaptosome preparations and the K value was determined
Summary of the method: (§1)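 Rat whole brain homogenised in ice-cold 0.32 M sucrose. Synaptosomes were isolated on a 1.2/0.8 M sucrose step gradient, preincubated 5 min at 37 °C in oxygenated Krebs-Henseleit, then loaded 5 min with [3H]5-HT (10^-7 M). Filter-retained synaptosomes were washed and superfused at 0.5 mL/min. 1-min fractions were counted for 5 min before and 10 min after drug addition. Efflux rate constant K taken from semilog plots; means of 3-4 experiments.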

[2] = species: Rattus norvegicus; assay: Ability to induce [3H]-5-HT release from prelabeled rat whole brain synaptosome preparations and the activity was determined as percent of total released
[3] = species: Rattus norvegicus; assay: Ability to induce [3H]5-HT release from prelabeled rat whole brain synaptosome preparations; Relative rate of release to that of control was determined; summary of the method: as §1
[4] = species: Rattus norvegicus; assay: Ability to induce [3H]5-HT release from prelabeled rat whole brain synaptosome preparations at 10e-6 M concentration; summary of the method: as §1
[5] = species: Rattus norvegicus; assay: Ability to induce [3H]-5-HT release from prelabeled rat whole brain synaptosome preparations at 10e-5 M concentration; summary of the method: as §1
[6] = species: Rattus norvegicus; assay: Ability to induce [3H]5-HT release from prelabeled rat whole brain synaptosome preparations at 10e-7 M concentration; summary of the method: as §1
[7] = species: Rattus norvegicus; assay: Ability to induce [3H]5-HT release from prelabeled rat whole brain synaptosome preparations and the K value was determined at 10e-5 M; summary of the method: as §1

| SMILES | K [1] | Total release [2] [%] | Relative rate [3] | K [4] [min⁻¹] | K [5] [min⁻¹] | K [6] [min⁻¹] | K [7] [min⁻¹] |
| --- | --- | --- | --- | --- | --- | --- | --- |
| CC(C)(N)Cc1ccc2c(c1)OCO2 | 175 min⁻¹ | 45.2 | 1.09 | – | – | – | – |
| C[C@@H](N)Cc1ccc2c(c1)OCO2 | – | – | – | 2.02e+06 | 3.21e+06 | 2.14e+06 | – |
| CN[C@@H](C)Cc1ccc2c(c1)OCO2 | – | – | – | 2.84e+06 | 2.62e+06 | 1.68e+06 | – |
| CN[C@H](C)Cc1ccc2c(c1)OCO2 | – | – | – | 1.73e+06 | 2.74e+06 | 1.49e+06 | – |
| CNC(C)(C)Cc1ccc2c(c1)OCO2 | 169 min⁻¹ | 44.3 | 1.06 | – | – | – | – |
| COc1ccc(CC(C)N)cc1 (single isomer, unassigned) | 280 10e4min-1 | 57.8 | 1.76 | 2.55e+06 | – | 1.34e+06 | 2.3e+06 |
| C[C@H](N)Cc1ccc2c(c1)OCO2 | – | – | – | 2.42e+06 | 3.07e+06 | 1.78e+06 | – |
| COc1ccc(C[C@@H](C)N)cc1 | – | – | – | 2.28e+06 | 3.07e+06 | 1.39e+06 | – |
| COc1ccc(CC(C)(C)N)cc1 | – | 45 | 1.06 | – | – | – | – |
